According to ChEMBL document CHEMBL1135530, “Selective alpha4beta7 integrin antagonists and their potential as antiinflammatory agents” (J Med Chem, 2002):
Peptide text beside a SMILES is read from it.

Legend:
[1] = target: Intercellular adhesion molecule (ICAM-1), Integrin alpha-L/beta-2 (Homo sapiens, UniProt P05107+P05362+P20701); experiment: Ability to block alphaL-beta2 integrin binding to ICAM-1; assay type: protein-complex assay
Integrin alpha-V/beta-3 = Integrin alpha-V/beta-3 (Homo sapiens, UniProt P05106+P06756); experiment: Ability to block the alphaV-beta3 integrin binding to vitronectin; assay type: protein-complex assay
[2] = target: Integrin alpha-IIb/beta-3 (Homo sapiens, UniProt P05106+P08514); experiment: Inhibition of alpha IIb beta3 integrin binding to fibrinogen; assay type: protein-complex assay
Integrin alpha-4/beta-7 = target: T1, Integrin alpha-4/beta-7 (Homo sapiens, UniProt P13612+P26010); experiment: Ability to block the alpha4-beta7 integrin-MAdCAM-1 binding interaction using a protein ELISA format; assay type: protein-complex assay
T1 sequence (P13612 whole entry): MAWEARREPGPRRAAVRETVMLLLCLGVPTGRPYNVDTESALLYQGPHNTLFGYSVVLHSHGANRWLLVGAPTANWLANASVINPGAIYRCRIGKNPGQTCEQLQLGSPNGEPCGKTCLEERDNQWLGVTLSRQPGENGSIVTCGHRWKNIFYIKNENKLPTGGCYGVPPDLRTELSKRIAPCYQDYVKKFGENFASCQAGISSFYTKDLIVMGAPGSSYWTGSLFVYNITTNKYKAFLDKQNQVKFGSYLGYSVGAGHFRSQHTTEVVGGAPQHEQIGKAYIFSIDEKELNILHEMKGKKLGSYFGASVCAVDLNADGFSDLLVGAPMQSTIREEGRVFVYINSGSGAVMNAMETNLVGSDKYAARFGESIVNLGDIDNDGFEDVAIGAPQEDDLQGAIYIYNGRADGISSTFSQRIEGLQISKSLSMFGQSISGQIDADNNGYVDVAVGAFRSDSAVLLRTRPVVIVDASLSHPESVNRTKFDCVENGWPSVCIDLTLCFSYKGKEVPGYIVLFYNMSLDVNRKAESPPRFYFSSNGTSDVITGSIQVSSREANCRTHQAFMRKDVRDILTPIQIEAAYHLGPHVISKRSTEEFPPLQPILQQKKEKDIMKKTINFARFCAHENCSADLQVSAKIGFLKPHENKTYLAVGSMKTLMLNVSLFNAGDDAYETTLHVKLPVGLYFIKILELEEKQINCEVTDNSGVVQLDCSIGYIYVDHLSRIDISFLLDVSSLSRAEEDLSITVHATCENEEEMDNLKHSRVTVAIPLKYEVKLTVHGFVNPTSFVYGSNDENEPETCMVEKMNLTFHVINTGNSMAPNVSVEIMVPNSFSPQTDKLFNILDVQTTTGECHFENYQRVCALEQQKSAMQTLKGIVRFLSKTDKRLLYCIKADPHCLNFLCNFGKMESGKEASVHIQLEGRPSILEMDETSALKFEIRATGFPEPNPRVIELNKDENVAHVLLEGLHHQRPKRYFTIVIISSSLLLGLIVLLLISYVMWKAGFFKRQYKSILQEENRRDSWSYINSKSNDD
T1 sequence (P26010 whole entry): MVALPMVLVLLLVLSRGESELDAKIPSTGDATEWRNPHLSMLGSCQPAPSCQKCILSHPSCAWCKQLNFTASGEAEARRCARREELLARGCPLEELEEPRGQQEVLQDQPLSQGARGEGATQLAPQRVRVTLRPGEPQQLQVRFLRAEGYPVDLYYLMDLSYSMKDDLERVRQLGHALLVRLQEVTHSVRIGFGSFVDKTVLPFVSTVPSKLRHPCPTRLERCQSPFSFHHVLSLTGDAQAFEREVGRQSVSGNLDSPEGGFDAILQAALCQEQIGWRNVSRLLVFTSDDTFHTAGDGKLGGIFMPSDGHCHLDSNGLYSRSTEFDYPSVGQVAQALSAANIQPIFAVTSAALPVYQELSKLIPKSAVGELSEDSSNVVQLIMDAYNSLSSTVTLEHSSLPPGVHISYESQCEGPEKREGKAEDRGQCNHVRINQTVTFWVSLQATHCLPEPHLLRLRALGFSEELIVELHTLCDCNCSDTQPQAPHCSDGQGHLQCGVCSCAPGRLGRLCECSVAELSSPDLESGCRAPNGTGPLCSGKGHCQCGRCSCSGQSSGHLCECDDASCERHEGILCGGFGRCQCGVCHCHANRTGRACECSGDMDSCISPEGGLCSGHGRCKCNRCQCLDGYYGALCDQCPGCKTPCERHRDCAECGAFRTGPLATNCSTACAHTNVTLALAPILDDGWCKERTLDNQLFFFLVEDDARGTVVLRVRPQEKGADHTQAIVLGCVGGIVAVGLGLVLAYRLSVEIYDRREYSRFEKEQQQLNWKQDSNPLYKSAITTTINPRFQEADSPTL
How it was run: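 Plates coated overnight at 4 °C with anti-human α4 antibody 9F10 (2 µg/mL), blocked in Tris pH 7.5 buffer with 1 mM MnCl2, Tween-20 and 0.5% BSA, then loaded with α4β7 purified from transfected JY cells (2 µg/mL). Compounds (1 nM–200 µM final, triplicate) plus MAdCAM-1-Ig-HRP (1 µg/mL), 2 h room temperature. TMB read at 450 nm; IC50 at half-maximal absorbance.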

Integrin alpha-4/beta-1 = Integrin alpha-4/beta-1 (Homo sapiens, UniProt P05556+P13612); experiment: Inhibitory concentration affording 50% inhibition of alpha4-beta1 integrin binding to VCAM-1, using ELISA assay.; assay type: protein-complex assay
How it was run: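 α4β1 extracted from Ramos cell membranes (lectin chromatography, gel filtration in 1% octylglucoside), with 1 mM MnCl2 throughout. Wells coated with 4 µg/mL recombinant soluble human VCAM-1 (5 N-terminal Ig domains, from CHO cells) and blocked with 1% BSA. Inhibitor and receptor 2 h at 37 °C in Tris pH 7.4. Bound receptor detected with anti-β1 mAb 2D4.6, then HRP anti-mouse and TMB at 450 nm. IC50 at half-maximal absorbance.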

Integrin alpha-5/beta-1 = Integrin alpha-5/beta-1 (Homo sapiens, UniProt P05556+P08648); experiment: Ability to block the alpha5-beta1 integrin binding to fibronectin; assay type: protein-complex assay
[3] = Selectivity is the ratio of inhibitory concentrations at alpha4-beta1 integrin to alpha4-beta7 integrin

Integrin alpha-4/beta-1, sequence (P05556 whole entry, one chain of several, the tested form may be a part): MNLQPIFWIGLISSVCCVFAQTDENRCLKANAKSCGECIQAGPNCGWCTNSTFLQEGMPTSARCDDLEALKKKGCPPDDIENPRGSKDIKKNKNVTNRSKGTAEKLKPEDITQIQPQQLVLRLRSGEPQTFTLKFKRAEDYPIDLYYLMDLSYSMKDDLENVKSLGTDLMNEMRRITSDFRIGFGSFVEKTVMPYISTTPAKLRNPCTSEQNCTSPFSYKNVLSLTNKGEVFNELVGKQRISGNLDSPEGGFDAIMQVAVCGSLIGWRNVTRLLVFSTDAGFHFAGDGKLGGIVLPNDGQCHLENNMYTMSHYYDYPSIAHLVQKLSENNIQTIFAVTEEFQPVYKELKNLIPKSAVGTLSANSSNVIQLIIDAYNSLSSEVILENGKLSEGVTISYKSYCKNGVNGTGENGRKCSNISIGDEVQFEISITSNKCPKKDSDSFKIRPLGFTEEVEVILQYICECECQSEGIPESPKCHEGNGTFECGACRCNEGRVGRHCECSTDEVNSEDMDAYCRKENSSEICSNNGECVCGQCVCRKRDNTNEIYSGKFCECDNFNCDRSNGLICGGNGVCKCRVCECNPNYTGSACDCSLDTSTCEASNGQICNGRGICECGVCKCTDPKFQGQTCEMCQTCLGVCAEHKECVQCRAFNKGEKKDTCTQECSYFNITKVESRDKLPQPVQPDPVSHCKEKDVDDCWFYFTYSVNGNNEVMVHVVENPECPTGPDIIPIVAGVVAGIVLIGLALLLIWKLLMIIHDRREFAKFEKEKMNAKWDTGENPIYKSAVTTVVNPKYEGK
Integrin alpha-5/beta-1, sequence (P05556 21-798 limits assumed): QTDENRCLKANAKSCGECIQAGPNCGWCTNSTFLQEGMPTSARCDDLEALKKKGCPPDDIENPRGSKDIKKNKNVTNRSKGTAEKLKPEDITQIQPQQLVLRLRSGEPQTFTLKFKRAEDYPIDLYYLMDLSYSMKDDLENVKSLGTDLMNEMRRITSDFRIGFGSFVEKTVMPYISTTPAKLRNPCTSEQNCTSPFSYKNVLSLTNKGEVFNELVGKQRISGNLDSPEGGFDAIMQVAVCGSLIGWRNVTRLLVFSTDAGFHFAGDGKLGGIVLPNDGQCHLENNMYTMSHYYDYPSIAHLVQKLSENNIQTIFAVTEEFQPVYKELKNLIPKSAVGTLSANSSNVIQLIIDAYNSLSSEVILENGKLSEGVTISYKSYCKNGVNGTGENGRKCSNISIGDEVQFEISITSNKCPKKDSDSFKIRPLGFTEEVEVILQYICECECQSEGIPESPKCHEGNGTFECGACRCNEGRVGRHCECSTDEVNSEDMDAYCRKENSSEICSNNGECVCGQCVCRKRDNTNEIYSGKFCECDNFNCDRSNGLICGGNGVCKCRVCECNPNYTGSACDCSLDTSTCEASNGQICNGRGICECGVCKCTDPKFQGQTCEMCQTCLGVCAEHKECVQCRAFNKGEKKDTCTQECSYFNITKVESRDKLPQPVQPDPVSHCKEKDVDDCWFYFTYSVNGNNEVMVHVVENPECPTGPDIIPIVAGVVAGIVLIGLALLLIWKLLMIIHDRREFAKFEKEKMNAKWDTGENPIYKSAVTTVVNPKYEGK
Integrin alpha-5/beta-1, sequence (P08648 42-894 limits assumed): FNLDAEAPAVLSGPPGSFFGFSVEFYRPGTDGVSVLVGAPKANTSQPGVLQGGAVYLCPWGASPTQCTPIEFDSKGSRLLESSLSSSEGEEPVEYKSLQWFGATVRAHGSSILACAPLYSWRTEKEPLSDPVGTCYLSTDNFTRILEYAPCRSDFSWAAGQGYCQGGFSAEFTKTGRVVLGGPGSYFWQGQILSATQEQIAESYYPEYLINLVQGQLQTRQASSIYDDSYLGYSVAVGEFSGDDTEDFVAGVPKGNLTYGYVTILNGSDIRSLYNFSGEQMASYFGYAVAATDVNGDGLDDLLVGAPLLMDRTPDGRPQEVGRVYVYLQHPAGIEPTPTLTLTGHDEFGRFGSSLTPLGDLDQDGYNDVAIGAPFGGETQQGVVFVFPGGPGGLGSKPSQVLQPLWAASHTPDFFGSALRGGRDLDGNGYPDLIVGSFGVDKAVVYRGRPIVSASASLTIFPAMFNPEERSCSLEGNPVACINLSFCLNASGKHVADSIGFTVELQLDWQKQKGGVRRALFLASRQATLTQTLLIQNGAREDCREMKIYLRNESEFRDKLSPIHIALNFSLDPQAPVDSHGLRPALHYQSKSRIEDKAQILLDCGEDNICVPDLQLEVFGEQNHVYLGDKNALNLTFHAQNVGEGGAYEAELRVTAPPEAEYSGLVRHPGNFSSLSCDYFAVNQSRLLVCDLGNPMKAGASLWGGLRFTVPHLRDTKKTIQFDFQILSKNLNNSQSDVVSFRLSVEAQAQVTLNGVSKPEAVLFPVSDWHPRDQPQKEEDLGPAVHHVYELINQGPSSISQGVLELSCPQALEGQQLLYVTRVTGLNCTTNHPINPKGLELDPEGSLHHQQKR
Integrin alpha-5/beta-1, sequence (P08648 895-1049 limits assumed): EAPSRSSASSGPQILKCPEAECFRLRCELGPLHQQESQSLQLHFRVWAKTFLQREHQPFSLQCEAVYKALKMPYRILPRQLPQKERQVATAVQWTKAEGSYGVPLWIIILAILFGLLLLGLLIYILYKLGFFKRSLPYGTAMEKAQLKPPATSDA
Integrin alpha-IIb/beta-3, sequence (P05106 27-788 limits assumed): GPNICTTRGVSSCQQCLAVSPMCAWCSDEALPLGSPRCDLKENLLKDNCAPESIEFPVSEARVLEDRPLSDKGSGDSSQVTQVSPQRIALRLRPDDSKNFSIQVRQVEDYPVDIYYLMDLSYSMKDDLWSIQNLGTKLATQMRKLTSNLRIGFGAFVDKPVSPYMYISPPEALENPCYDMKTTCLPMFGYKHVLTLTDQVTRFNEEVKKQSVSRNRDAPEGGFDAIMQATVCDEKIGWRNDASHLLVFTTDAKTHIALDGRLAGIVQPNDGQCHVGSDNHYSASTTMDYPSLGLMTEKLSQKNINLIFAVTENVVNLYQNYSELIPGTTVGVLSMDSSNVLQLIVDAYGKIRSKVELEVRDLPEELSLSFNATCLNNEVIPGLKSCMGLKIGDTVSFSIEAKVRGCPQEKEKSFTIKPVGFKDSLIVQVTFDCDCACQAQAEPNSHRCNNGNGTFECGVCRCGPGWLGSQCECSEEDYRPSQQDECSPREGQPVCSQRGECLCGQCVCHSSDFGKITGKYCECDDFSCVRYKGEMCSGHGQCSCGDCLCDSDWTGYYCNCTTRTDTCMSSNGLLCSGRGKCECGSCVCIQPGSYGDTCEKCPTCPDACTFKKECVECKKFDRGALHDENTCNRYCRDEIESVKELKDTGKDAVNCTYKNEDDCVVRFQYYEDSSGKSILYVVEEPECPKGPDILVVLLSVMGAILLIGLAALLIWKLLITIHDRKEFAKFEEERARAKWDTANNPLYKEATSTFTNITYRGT
Integrin alpha-IIb/beta-3, sequence (P08514 32-887 limits assumed): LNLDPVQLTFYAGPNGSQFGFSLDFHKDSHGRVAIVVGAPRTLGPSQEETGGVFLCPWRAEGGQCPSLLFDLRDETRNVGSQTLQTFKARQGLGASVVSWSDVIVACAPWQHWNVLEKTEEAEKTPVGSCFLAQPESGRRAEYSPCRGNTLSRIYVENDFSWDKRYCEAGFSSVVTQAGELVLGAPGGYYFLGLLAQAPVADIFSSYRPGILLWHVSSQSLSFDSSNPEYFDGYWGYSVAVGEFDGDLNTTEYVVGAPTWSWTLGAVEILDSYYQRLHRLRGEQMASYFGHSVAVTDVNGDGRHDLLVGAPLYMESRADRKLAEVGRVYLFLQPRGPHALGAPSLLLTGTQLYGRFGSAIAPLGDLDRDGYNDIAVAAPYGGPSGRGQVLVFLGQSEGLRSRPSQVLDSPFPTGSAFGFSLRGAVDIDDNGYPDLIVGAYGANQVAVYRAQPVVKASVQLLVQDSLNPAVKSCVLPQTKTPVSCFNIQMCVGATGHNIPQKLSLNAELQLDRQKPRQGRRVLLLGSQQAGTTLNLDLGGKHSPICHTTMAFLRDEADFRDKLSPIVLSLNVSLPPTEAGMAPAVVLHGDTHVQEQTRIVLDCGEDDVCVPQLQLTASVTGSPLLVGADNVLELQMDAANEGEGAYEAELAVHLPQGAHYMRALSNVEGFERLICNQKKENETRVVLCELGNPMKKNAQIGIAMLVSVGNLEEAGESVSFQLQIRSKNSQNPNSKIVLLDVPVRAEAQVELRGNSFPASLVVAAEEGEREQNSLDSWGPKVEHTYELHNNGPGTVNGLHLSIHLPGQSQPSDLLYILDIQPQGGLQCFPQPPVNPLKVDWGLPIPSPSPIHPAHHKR
Integrin alpha-IIb/beta-3, sequence (P08514 891-1039 limits assumed): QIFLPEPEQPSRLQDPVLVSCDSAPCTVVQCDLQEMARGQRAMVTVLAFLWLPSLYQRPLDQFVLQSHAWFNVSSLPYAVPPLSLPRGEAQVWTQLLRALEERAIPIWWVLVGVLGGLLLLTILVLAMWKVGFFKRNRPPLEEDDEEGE

Structure (SMILES) | Ratio [3] | also measured
CC(C)C[C@@H]1NC(=O)[C@H]([C@@H](C)O)NC(=O)[C@H](CC(=O)O)NC(=O)[C@H](CO)NC(=O)[C@H](CCCN=C(N)N)NC(=O)[C@@H](N)CSSC[C@@H](C(=O)NCC(=O)N[C@@H](CCC(=O)O)C(N)=O)NC1=O (HELM PEPTIDE1{C.R.S.D.T.L.C.G.E.[am]}$PEPTIDE1,PEPTIDE1,1:R3-7:R3$$$V2.0) | – | IC50 [1]: > 100 µM; IC50 (Integrin alpha-V/beta-3): 1 µM; IC50 [2]: > 25 µM; IC50 (Integrin alpha-4/beta-7): 0.03 µM; IC50 (Integrin alpha-4/beta-1): 1.1 µM; IC50 (Integrin alpha-5/beta-1): 6.1 µM
CC(C)C[C@H]1NC(=O)[C@H](CO)NC(=O)[C@@H](CC(=O)O)NC(=O)[C@H](CO)NC(=O)[C@@H](CCCN=C(N)N)NC(=O)[C@H](N)CSSC[C@H](C(N)=O)NC1=O | 48 | –
CC(C)C[C@H]1NC(=O)[C@H]([C@@H](C)O)NC(=O)[C@@H](CC(=O)O)NC(=O)[C@H](CO)NC(=O)[C@@H](Cc2ccccc2)NC(=O)[C@H](N)CSSC[C@H](C(N)=O)NC1=O | 0.09 | –
CC(C)C[C@H]1NC(=O)[C@H]([C@@H](C)O)NC(=O)[C@@H](CC(N)=O)NC(=O)[C@H](CO)NC(=O)[C@@H](CCCN=C(N)N)NC(=O)[C@H](N)CSSC[C@H](C(=O)O)NC1=O | 0.06 | –
CC(C)[C@H]1NC(=O)[C@H]([C@@H](C)O)NC(=O)[C@@H](CC(=O)O)NC(=O)[C@H](CO)NC(=O)[C@@H](CCCN=C(N)N)NC(=O)[C@H](N)CSSC[C@H](C(N)=O)NC1=O | 13.1 | –
CC(C)C[C@H]1NC(=O)[C@H]([C@@H](C)O)NC(=O)[C@@H](CC(N)=O)NC(=O)[C@H](CO)NC(=O)[C@@H](CCCN=C(N)N)NC(=O)[C@H](N)CSSC[C@H](C(N)=O)NC1=O | 0.5 | –
CC(C)C[C@H]1NC(=O)[C@@H]([C@@H](C)O)NC(=O)[C@@H](CC(=O)O)NC(=O)[C@H](CO)NC(=O)[C@@H](CCCN=C(N)N)NC(=O)[C@H](N)CSSC[C@H](C(N)=O)NC1=O | 2.5 | IC50 (Integrin alpha-4/beta-7): 7.9 µM; IC50 (Integrin alpha-4/beta-1): 20 µM
CC(C)C[C@H]1NC(=O)[C@H]([C@H](C)O)NC(=O)[C@@H](CC(=O)O)NC(=O)[C@@H](CO)NC(=O)[C@@H](CCCN=C(N)N)NC(=O)[C@H](N)CSSC[C@H](C(N)=O)NC1=O | > 2.3 | IC50 (Integrin alpha-4/beta-7): 43 µM; IC50 (Integrin alpha-4/beta-1): > 100 µM
CC(C)C[C@H]1NC(=O)[C@H](C(C)C)NC(=O)[C@@H](CC(=O)O)NC(=O)[C@H](CO)NC(=O)[C@@H](CCCN=C(N)N)NC(=O)[C@H](N)CSSC[C@H](C(N)=O)NC1=O | 15.5 | –
CC[C@H](C)[C@H]1NC(=O)[C@H]([C@@H](C)O)NC(=O)[C@@H](CC(=O)O)NC(=O)[C@H](CO)NC(=O)[C@@H](CCCN=C(N)N)NC(=O)[C@H](N)CSSC[C@H](C(N)=O)NC1=O | 14 | –
C[C@@H](O)[C@@H]1NC(=O)[C@@H](CC(=O)O)NC(=O)[C@H](CO)NC(=O)[C@@H](CCCN=C(N)N)NC(=O)[C@H](N)CSSC[C@H](C(N)=O)NC(=O)CNC1=O | > 9 | –
